In ChEMBL document CHEMBL5705905, “Pharmacological targeting of kinases MST1 and MST2 augments tissue repair and regeneration” (Sci Transl Med, 2016):
Active and inactive are the calls of the source. The calls are words filed in the database; no cut-off is given here.

Columns and labels:
[1] = target: Tyrosine-protein kinase Lyn (Homo sapiens) (UniProt P07948); test: Inhibition of LYN (unknown origin) assessed as remaining activity at 1 uM by Kinome scan method relative to control
[2] = target: Tyrosine-protein kinase SYK (Homo sapiens) (UniProt P43405); test: Inhibition of SYK (unknown origin) assessed as remaining activity at 1 uM by Kinome scan method relative to control
[3] = target: Serine/threonine-protein kinase STK11 (Homo sapiens) (UniProt Q15831); test: Inhibition of LKB1 (unknown origin) assessed as remaining activity at 1 uM by Kinome scan method relative to control
[4] = target: Cyclin-dependent kinase 2 (Homo sapiens) (UniProt P24941); test: Inhibition of CDK2 (unknown origin) assessed as remaining activity at 1 uM by Kinome scan method relative to control
Method in brief: (§1)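 Active-site-dependent competition-binding profiling (KINOMEscan) at 1 μM against a 468-kinase panel; compound supplied from a 10 mM DMSO stock. Read-out is ctrl% = (test signal − positive control signal)/(negative control signal − positive control signal) × 100. DMSO is the negative control (100%) and a control compound the positive control (0%). Lower ctrl% means tighter binding.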

[5] = target: T1, Serine/threonine-protein kinase 3 (Homo sapiens, UniProt Q13188); test: Inhibition of MST2 (unknown origin) in presence of ATP by enzymatic assay
T1 sequence (Q13188 whole entry): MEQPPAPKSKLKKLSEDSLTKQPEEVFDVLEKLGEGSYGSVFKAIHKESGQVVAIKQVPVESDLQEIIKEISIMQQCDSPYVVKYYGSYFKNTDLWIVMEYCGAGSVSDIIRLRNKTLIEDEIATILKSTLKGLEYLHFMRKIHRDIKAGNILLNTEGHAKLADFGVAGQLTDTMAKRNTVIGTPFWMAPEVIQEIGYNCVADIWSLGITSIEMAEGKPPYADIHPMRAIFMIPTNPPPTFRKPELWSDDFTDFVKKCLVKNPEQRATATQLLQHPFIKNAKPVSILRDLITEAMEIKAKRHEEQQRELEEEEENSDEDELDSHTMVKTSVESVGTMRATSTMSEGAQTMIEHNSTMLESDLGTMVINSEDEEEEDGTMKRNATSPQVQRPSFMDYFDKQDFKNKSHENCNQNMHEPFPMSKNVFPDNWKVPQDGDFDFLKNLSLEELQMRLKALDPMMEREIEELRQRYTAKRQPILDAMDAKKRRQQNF

[6] = target: Phosphatidylinositol 4-phosphate 5-kinase type-1 gamma (Homo sapiens, UniProt O60331); test: Inhibition of PIP5K1C (unknown origin) in presence of ATP by enzymatic assay
Mus musculus [7] = test: Protection against CCl4-induced mouse assessed as low level in collagen deposition at 1 mg/kg, ip administration daily for 10 days by Sirius Red staining; type: functional, organism-based; conditions: Liver, time 10.0 day
[8] = AUC (0 to t) in male Sprague-Dawley rat at 5 mg/kg, iv measured for 24 hrs by LC-MS/MS analysis; type: ADME, organism-based; conditions: in vivo
Method in brief: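 Sprague-Dawley rats, single intravenous or oral dose. Parameters (half-life, AUC, bioavailability) reported in a supplementary table.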

[9] = target: T1, Serine/threonine-protein kinase 3
[10] = target: Tyrosine-protein kinase ABL1 (Homo sapiens, UniProt P00519, Q252H); test: Inhibition of phosphorylated ABL1 Q252H mutant (unknown origin) in presence of ATP by enzymatic assay
[11] = target: Tyrosine-protein kinase BTK (Homo sapiens) (UniProt Q06187); test: Inhibition of BTK (unknown origin) assessed as remaining activity at 1 uM by Kinome scan method relative to control
Method in brief: (§2)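 Active-site-dependent competition-binding (KINOMEscan) panel of 468 kinases, test compound at 1 μM (from a 10 mM DMSO stock). Read-out is ctrl% = (test signal − positive control signal)/(negative control signal − positive control signal) × 100. DMSO is the negative control (100%) and a control compound is the positive control (0%). Lower ctrl% means tighter binding.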

[12] = target: Ribosomal protein S6 kinase alpha-6 (Homo sapiens) (UniProt Q9UK32); test: Inhibition of N-terminal kinase domain RSK4 (unknown origin) assessed as remaining activity at 1 uM by Kinome scan method relative to control
[13] = target: Tyrosine-protein kinase Srms (Homo sapiens) (UniProt Q9H3Y6); test: Inhibition of SRMS (unknown origin) assessed as remaining activity at 1 uM by Kinome scan method relative to control
[14] = target: Ribosomal protein S6 kinase alpha-4 (Homo sapiens) (UniProt O75676); test: Inhibition of N-terminal kinase domain RPS6KA4 (unknown origin) assessed as remaining activity at 1 uM by Kinome scan method relative to control
[15] = test system: Receptor-type tyrosine-protein kinase FLT3 (Homo sapiens), P36888 [UNDEFINED MUTATION]; test: Inhibition of FLT3 […]/D835V mutant (unknown origin) assessed as remaining activity at 1 uM by Kinome scan method relative to control
[16] = target: Wee1-like protein kinase 2 (Homo sapiens) (UniProt P0C1S8); test: Inhibition of WEE2 (unknown origin) assessed as remaining activity at 1 uM by Kinome scan method relative to control
[17] = target: Tyrosine-protein kinase JAK1 (Homo sapiens, UniProt P23458); test: Binding affinity to JAK1 JH2domain-pseudokinase (unknown origin) assessed as dissociation constant
[18] = target: Dual specificity protein kinase CLK2 (Homo sapiens) (UniProt P49760); test: Inhibition of CLK2 (unknown origin) assessed as remaining activity at 1 uM by Kinome scan method relative to control; method in brief: as §1
[19] = target: Phosphorylase b kinase gamma catalytic chain, liver/testis isoform (Homo sapiens) (UniProt P15735); test: Inhibition of PHKG2 (unknown origin) assessed as remaining activity at 1 uM by Kinome scan method relative to control
[20] = target: Serine/threonine-protein kinase 32C (Homo sapiens) (UniProt Q86UX6); test: Inhibition of YANK3 (unknown origin) assessed as remaining activity at 1 uM by Kinome scan method relative to control
[21] = target: Tyrosine-protein kinase receptor UFO (Homo sapiens) (UniProt P30530); test: Inhibition of AXL (unknown origin) assessed as remaining activity at 1 uM by Kinome scan method relative to control; method in brief: as §2
Mus musculus [22] = test: Protection against APAP induced liver injury in mouse assessed as decrease in mortality rate at 1 mg/kg, ip administered at 2.5 hrs; type: functional, organism-based
[23] = target: Serine/threonine-protein kinase TAO3 (Homo sapiens) (UniProt Q9H2K8); test: Inhibition of TAOK3 (unknown origin) assessed as remaining activity at 1 uM by Kinome scan method relative to control
[24] = Binding affinity to phosphorylated ABL1 T315I mutant (unknown origin) assessed as dissociation constant; design: species or system Homo sapiens
[25] = target: Tyrosine-protein kinase ITK/TSK (Homo sapiens) (UniProt Q08881); test: Inhibition of ITK (unknown origin) assessed as remaining activity at 1 uM by Kinome scan method relative to control

Tyrosine-protein kinase BTK (Homo sapiens), sequence (Q06187 whole entry): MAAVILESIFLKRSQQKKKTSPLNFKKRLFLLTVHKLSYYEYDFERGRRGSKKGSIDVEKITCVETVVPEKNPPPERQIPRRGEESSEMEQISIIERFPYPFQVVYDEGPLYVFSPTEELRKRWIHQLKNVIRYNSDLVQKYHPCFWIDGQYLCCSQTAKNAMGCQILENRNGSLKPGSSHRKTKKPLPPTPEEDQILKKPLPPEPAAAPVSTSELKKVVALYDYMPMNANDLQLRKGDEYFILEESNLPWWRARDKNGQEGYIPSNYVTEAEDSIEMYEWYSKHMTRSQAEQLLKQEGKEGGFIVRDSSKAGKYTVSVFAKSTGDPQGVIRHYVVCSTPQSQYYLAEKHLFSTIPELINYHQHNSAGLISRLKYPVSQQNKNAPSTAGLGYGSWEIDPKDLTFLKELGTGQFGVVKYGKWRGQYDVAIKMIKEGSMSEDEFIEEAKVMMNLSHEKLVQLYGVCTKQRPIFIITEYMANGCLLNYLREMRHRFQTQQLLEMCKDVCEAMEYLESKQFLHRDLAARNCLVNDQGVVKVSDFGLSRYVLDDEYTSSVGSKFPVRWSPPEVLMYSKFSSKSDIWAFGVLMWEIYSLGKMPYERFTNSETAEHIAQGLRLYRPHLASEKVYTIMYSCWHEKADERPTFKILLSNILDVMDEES
Phosphorylase b kinase gamma catalytic chain, liver/testis isoform (Homo sapiens), sequence (P15735 whole entry, canonical isoform): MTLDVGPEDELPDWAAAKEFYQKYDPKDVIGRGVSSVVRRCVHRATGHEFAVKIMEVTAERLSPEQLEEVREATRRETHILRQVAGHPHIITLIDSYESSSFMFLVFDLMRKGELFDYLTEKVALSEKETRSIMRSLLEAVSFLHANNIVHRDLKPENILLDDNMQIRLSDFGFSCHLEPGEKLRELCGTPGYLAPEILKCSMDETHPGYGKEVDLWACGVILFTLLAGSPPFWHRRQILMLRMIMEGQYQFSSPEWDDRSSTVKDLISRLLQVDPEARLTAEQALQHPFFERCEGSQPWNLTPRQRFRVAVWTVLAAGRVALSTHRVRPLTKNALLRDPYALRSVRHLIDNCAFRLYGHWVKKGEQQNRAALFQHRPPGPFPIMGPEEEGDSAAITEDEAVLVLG
Ribosomal protein S6 kinase alpha-6 (Homo sapiens), sequence (Q9UK32 whole entry, the tested form may be a part): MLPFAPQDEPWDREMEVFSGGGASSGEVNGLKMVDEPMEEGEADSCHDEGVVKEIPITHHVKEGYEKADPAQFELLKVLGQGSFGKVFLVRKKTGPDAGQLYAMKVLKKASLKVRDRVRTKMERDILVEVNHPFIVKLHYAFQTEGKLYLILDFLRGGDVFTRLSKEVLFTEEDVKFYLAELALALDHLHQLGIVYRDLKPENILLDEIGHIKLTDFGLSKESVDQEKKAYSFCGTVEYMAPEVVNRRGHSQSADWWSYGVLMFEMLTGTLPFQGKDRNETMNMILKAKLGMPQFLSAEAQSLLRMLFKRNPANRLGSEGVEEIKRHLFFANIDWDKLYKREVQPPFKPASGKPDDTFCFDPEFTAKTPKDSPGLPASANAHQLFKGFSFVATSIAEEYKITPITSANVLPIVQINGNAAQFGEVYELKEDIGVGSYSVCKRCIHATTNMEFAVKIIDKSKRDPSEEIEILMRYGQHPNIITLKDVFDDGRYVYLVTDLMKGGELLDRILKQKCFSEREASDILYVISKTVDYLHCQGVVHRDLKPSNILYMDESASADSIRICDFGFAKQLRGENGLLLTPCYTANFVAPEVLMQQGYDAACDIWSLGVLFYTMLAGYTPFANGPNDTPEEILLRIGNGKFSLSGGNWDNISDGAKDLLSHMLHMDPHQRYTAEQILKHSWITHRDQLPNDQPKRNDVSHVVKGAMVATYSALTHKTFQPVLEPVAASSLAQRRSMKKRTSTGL
Serine/threonine-protein kinase STK11 (Homo sapiens), sequence (Q15831 whole entry): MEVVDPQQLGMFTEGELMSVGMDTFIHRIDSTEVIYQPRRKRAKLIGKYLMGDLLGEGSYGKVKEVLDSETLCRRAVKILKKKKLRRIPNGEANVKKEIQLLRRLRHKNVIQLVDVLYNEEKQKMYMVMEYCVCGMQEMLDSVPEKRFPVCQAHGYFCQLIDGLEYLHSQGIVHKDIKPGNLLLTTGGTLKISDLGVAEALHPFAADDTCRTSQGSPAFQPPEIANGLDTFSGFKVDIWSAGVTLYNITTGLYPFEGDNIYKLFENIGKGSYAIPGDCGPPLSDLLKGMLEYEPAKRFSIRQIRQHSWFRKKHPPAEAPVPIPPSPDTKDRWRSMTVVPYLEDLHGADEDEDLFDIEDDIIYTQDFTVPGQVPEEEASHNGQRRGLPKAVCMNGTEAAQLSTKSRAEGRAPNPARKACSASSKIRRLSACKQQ
Serine/threonine-protein kinase 32C (Homo sapiens), sequence (Q86UX6 whole entry): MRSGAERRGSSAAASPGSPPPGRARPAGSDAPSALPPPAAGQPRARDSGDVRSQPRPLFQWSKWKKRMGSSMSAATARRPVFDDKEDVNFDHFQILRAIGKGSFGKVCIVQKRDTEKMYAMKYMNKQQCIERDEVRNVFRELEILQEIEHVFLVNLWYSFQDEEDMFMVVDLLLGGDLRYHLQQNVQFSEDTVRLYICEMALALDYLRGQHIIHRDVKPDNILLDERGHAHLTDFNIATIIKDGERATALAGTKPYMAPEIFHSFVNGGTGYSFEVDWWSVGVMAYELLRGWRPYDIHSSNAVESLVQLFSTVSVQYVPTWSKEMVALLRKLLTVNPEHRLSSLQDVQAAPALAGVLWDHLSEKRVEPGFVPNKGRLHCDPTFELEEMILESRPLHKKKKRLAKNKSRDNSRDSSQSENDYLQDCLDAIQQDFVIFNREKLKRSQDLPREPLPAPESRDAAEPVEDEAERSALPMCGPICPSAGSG
Tyrosine-protein kinase JAK1, sequence (P23458 whole entry): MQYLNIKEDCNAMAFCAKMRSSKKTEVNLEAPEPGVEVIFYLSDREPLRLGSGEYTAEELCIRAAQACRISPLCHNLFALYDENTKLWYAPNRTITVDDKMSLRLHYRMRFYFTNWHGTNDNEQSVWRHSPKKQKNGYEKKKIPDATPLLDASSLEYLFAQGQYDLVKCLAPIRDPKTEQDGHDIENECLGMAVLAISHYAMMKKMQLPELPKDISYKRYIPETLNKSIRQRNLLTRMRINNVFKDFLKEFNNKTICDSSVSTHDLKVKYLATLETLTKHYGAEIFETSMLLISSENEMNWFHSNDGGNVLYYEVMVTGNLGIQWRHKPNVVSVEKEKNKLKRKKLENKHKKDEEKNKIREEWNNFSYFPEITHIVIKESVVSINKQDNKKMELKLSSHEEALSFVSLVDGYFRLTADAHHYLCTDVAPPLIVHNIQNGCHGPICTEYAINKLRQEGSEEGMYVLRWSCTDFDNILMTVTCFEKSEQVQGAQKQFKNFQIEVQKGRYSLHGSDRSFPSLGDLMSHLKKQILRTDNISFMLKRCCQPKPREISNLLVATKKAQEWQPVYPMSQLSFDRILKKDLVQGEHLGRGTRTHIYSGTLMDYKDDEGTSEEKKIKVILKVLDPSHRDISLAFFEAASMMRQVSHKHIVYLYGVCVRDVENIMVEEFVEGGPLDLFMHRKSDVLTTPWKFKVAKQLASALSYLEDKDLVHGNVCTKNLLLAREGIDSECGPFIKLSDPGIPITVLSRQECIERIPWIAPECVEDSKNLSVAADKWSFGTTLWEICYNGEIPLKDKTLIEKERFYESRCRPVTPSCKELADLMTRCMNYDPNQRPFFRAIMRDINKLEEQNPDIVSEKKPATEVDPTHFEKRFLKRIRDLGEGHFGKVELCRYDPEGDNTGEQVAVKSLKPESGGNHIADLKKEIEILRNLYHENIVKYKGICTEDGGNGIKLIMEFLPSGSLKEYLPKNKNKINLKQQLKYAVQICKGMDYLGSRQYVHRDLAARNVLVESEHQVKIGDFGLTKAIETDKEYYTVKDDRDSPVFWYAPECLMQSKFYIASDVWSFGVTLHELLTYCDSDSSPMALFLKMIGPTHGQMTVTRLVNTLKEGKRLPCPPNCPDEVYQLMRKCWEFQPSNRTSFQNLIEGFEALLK
Serine/threonine-protein kinase TAO3 (Homo sapiens), sequence (Q9H2K8 whole entry): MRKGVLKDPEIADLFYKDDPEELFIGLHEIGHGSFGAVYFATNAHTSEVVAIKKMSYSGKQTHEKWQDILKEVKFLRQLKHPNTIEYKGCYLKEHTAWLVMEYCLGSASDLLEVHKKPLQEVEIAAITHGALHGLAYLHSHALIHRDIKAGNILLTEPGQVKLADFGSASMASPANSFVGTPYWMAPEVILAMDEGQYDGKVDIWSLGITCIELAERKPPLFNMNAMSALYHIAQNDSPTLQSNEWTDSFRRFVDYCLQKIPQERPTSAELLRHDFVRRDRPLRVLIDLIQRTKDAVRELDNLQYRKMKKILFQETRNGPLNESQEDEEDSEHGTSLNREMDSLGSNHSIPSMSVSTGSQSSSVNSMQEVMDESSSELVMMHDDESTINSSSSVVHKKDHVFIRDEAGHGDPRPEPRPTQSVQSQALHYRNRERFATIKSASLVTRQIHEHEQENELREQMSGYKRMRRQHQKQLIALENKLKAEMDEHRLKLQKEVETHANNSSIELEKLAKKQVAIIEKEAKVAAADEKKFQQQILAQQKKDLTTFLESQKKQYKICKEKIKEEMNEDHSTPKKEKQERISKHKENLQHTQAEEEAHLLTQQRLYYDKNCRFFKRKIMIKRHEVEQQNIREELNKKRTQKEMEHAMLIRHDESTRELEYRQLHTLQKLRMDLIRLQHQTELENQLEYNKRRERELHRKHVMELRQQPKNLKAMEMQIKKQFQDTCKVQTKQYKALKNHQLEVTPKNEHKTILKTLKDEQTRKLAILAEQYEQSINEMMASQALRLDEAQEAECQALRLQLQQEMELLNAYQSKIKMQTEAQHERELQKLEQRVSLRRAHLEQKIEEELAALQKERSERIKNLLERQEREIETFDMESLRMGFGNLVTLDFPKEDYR

## CN1C(=O)c2sccc2N(C)c2nc(Nc3ccc(S(N)(=O)=O)cc3)ncc21
[1]
  Activity: 100%
[2]
  Activity: 90%
[3]
  Activity: 96%
[4]
  Activity: 90%
[5]
  IC50: 0.0182 µM
[6]
  IC50: 0.436 µM
Mus musculus [7]
  Activity: Active
[8]
  AUC(0-t) at 24 h: 1.26 µg·h/mL
[9]
  IC50: 0.0388 µM
[10]
  IC50: 0.0116 µM
[11]
  Activity: 48%
[12]
  Activity: 66%
[13]
  Activity: 100%
[14]
  Activity: 81%
[15]
  Activity: 27%
[16]
  Activity: 91%
[17]
  Kd: 0.022 µM
[18]
  Activity: 71%
[19]
  Activity: 100%
[20]
  Activity: 100%
[21]
  Activity: 86%
Mus musculus [22]
  Activity: Active
[23]
  Activity: 4.5%
[24]
  Kd: 0.014 µM
[25]
  Activity: 97%
